The values below come from ChEMBL document CHEMBL1135804, “Beta-strand mimicking macrocyclic amino acids: templates for protease inhibitors with antiviral activity” (J Med Chem, 2002).

Structures are written as SMILES.

The nature of data set [1]: The Water-octanol distribution coefficient at pH6.5. The note with it: pH 6.5, read-out: Log D6.5. The class given is physicochemical. The essentials:
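Value computed by a cited calculation method at pH 6.5, not measured experimentally.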

The subject of data set [2] is MT2. The data set can be described thus: Concentration required to produce 50% reduction in virion associated RT activity in HIV-1 infected MT2 cells. The data set is classed as functional, cell-based. The following applies: Homo sapiens. Summed up:
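MT2 cells (5 × 10⁴ per 0.25 mL RF10, RPMI-1640-based) given compound (diluted from 20 mM stock in 60% ethanol), then immediately HIV-1 strain #237288 at 200 TCID₅₀; 37 °C, 5% CO₂, 6–7 days; duplicates. Supernatant virus PEG-precipitated, virion-associated RT activity counted by scintillation; % inhibition versus virus-only controls; IC50 = 50% RT reduction.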

For data set [3], the target named is Human immunodeficiency virus type 1 protease (Human immunodeficiency virus 1, UniProt Q72874). The data set can be described thus: Inhibitory activity against HIV-1 protease.

Turning to `CCCC[C@@H]1NC(=O)[C@@H](NC(=O)OC(C)(C)C)CCCCOc2ccc(cc2)C[C@@H]([C@H](O)CN(CCC(C)C)S(=O)(=O)c2ccc(NC(C)=O)cc2)NC1=O`, the logD in data set [1] was found to be 4.8. In data set [2], this compound showed an IC50 of 390 nM. In data set [3], the Ki stood at 7.5 nM.

Turning to `CCCC[C@@H]1NC(=O)[C@@H](NC(=O)[C@@H](N)CO)CCCCOc2ccc(cc2)C[C@@H]([C@H](O)CN(CCC(C)C)S(=O)(=O)c2ccc(N)cc2)NC1=O`, the logD in data set [1] was 0.6. Further, the IC50 in data set [2] was > 10000 nM. In data set [3], the Ki was 3 nM.

`CC(C)CN(C[C@@H](O)[C@H](Cc1ccccc1)NC(=O)O[C@H]1CCOC1)S(=O)(=O)c1ccc(N)cc1` showed an IC50 in data set [2] of 30 nM.

With `CCCC[C@@H]1NC(=O)[C@@H](NC(=O)[C@H](CO)NC(=O)OC(C)(C)C)CCCCOc2ccc(cc2)C[C@@H]([C@H](O)CN(CCC(C)C)S(=O)(=O)c2ccc(NC(C)=O)cc2)NC1=O`, the logD in data set [1] stood at 3. This compound also came in with an IC50 in data set [2] of 2550 nM. This compound also returned a Ki in data set [3] of 12 nM.

`CCCOC[C@@H]1NC(=O)[C@@H](NC(=O)OC(C)(C)C)CCCCOc2ccc(cc2)C[C@@H]([C@H](O)CN(CCC(C)C)S(=O)(=O)c2ccc(NC(C)=O)cc2)NC1=O`: the logD in data set [1] came out at 3.6. In addition, the IC50 in data set [2] is 825 nM. Also, the affinity in data set [3] corresponds to a Ki of 45 nM.

`CCCC[C@@H]1NC(=O)[C@@H](N)CCCCOc2ccc(cc2)C[C@@H]([C@H](O)CN(CCC(C)C)S(=O)(=O)c2ccc(N)cc2)NC1=O`: the logD in data set [1] is 1.7. The same compound showed an IC50 in data set [2] of 6850 nM. In addition, in data set [3], the Ki worked out at 0.31 nM.

With `CCCOC[C@@H]1NC(=O)[C@@H](N)CCCCOc2ccc(cc2)C[C@@H]([C@H](O)CN(CCC(C)C)S(=O)(=O)c2ccc(N)cc2)NC1=O`, the logD in data set [1] is 0.5. The IC50 in data set [2] was > 10000 nM. The same compound showed a Ki in data set [3] of 45 nM.

On to `CC(=O)Nc1ccc(S(=O)(=O)N(CCC(C)C)C[C@@H](O)[C@@H]2Cc3ccc(cc3)OCCCC[C@H](NC(=O)OC(C)(C)C)C(=O)N[C@@H](C(C)C)C(=O)N2)cc1`, for which the logD in data set [1] stood at 4.1. Moreover, in data set [2], 177 nM corresponded to half-maximal inhibition (IC50). In addition, affinity in data set [3] was put at a Ki of 2 nM.

In the case of `CC(=O)N[C@@H](CO)C(=O)N[C@H]1CCCCOc2ccc(cc2)C[C@@H]([C@H](O)CN(CCC(C)C)S(=O)(=O)c2ccc(N)cc2)NC(=O)[C@H](C(C)C)NC1=O`, the logD in data set [1] turned out to be 0.4. For the same compound, the IC50 in data set [2] is > 10000 nM. For the same compound, the Ki in data set [3] worked out at 0.34 nM.

Take `CCCCC(=O)N[C@H]1CCCCOc2ccc(cc2)C[C@@H]([C@H](O)CN(CCC(C)C)S(=O)(=O)c2ccc(NC(C)=O)cc2)NC(=O)[C@H](CCCC)NC1=O`: in data set [1], the logD worked out at 4.6. In addition, half-maximal inhibition in data set [2] (IC50) was put at 580 nM.

Take `CC(C)CCN(C[C@@H](O)[C@@H]1Cc2ccc(cc2)OCCCC[C@H](N)C(=O)N[C@@H](C(C)C)C(=O)N1)S(=O)(=O)c1ccc(N)cc1`: the logD in data set [1] stood at 1. In data set [2], the IC50 was > 10000 nM. For the same compound, the Ki in data set [3] amounted to 0.9 nM.

On to `CCCC[C@@H]1NC(=O)[C@@H](NC(C)=O)CCCCOc2ccc(cc2)C[C@@H]([C@H](O)CN(CCC(C)C)S(=O)(=O)c2ccc(N)cc2)NC1=O`, for which the logD in data set [1] is 3. In data set [2], the IC50 is 910 nM. The compound further showed a Ki in data set [3] of 2.8 nM.
